Laboratory results: ChEMBL document CHEMBL3580573, “Ibogan, tacaman, and cytotoxic bisindole alkaloids from tabernaemontana. Cononusine, an iboga alkaloid with unusual incorporation of a pyrrolidone moiety” (J Nat Prod, 2015)

Columns and labels:
KB [1] = assay: Cytotoxicity against vincristine-sensitive human KB cells assessed as growth inhibition after 72 hrs by MTT assay; format: functional, cell-based
KB [2] = assay: Cytotoxicity against vincristine-resistant human KB cells assessed as growth inhibition after 72 hrs by MTT assay; format: functional, cell-based
KB [3] = assay: Cytotoxicity against vincristine-resistant human KB cells assessed as growth inhibition after 72 hrs by MTT assay in presence of vincristine; format: functional, cell-based
A549 = assay: Cytotoxicity against human A549 cells assessed as growth inhibition after 72 hrs by MTT assay; format: functional, cell-based; settings: A549, 72 h
MCF7 = assay: Cytotoxicity against human MCF7 cells assessed as growth inhibition after 72 hrs by MTT assay; format: functional, cell-based; settings: MCF7, 72 h
MDA-MB-468 [4] = assay: Cytotoxicity against human MDA-MB-468 cells assessed as growth inhibition after 72 hrs by MTT assay; format: functional, cell-based; settings: MDA-MB-468, 72 h
HCT-116 [5] = assay: Cytotoxicity against human HCT116 cells assessed as growth inhibition after 72 hrs by MTT assay; format: functional, cell-based; settings: HCT-116, 72 h
HT-29 = assay: Cytotoxicity against human HT-29 cells assessed as growth inhibition after 72 hrs by MTT assay; format: functional, cell-based; settings: HT-29, 72 h
HCT-116 [6] = assay: Cell cycle arrest in human HCT116 cells assessed as accumulation at pre-G1 phase at IC50 to 2 times IC50 after 48 hrs relative to control; format: functional
Outline: (§1)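 Cells were exposed for 48 h, then analysed by flow-cytometric cell cycle profiling. Pre-G1 events were scored and compared with untreated control, with significance at p < 0.05.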

MDA-MB-468 [7] = assay: Cell cycle arrest in human MDA-MB-468 cells assessed as accumulation at pre-G1 phase at IC50 to 2 times IC50 after 48 hrs relative to control; format: functional; outline: as §1
HCT-116 [8] = assay: Induction of apoptosis in human HCT116 cells assessed as early apoptotic cells at IC50 after 48 hrs by annexin V-FITC/propidium iodide staining-based flow cytometric analysis (reference value: 1.45%); format: functional
HCT-116 [9] = assay: Induction of apoptosis in human HCT116 cells assessed as late apoptotic cells at IC50 after 48 hrs by annexin V-FITC/propidium iodide staining-based flow cytometric analysis (reference value: 2.27%); format: functional
HCT-116 [10] = assay: Induction of apoptosis in human HCT116 cells assessed as necrotic cells at IC50 after 48 hrs by annexin V-FITC/propidium iodide staining-based flow cytometric analysis (reference value: 1.84%); format: functional
HCT-116 [11] = assay: Induction of apoptosis in human HCT116 cells assessed as viable cells at IC50 after 48 hrs by annexin V-FITC/propidium iodide staining-based flow cytometric analysis (reference value: 94.4%); format: functional
HCT-116 [12] = assay: Induction of apoptosis in human HCT116 cells assessed as early apoptotic cells at 2 times IC50 after 48 hrs by annexin V-FITC/propidium iodide staining-based flow cytometric analysis (reference value: 1.45%); format: functional
HCT-116 [13] = assay: Induction of apoptosis in human HCT116 cells assessed as late apoptotic cells at 2 times IC50 after 48 hrs by annexin V-FITC/propidium iodide staining-based flow cytometric analysis (reference value: 2.27%); format: functional
HCT-116 [14] = assay: Induction of apoptosis in human HCT116 cells assessed as necrotic cells at 2 times IC50 after 48 hrs by annexin V-FITC/propidium iodide staining-based flow cytometric analysis (reference value: 1.84%); format: functional
HCT-116 [15] = assay: Induction of apoptosis in human HCT116 cells assessed as viable cells at 2 times IC50 after 48 hrs by annexin V-FITC/propidium iodide staining-based flow cytometric analysis (reference value: 94.4%); format: functional
MDA-MB-468 [16] = assay: Induction of apoptosis in human MDA-MB-468 cells assessed as early apoptotic cells at IC50 after 48 hrs by annexin V-FITC/propidium iodide staining-based flow cytometric analysis (reference value: 3.24%); format: functional
MDA-MB-468 [17] = assay: Induction of apoptosis in human MDA-MB-468 cells assessed as late apoptotic cells at IC50 after 48 hrs by annexin V-FITC/propidium iodide staining-based flow cytometric analysis (reference value: 3.65%); format: functional
MDA-MB-468 [18] = assay: Induction of apoptosis in human MDA-MB-468 cells assessed as necrotic cells at IC50 after 48 hrs by annexin V-FITC/propidium iodide staining-based flow cytometric analysis (reference value: 0.25%); format: functional
MDA-MB-468 [19] = assay: Induction of apoptosis in human MDA-MB-468 cells assessed as viable cells at IC50 after 48 hrs by annexin V-FITC/propidium iodide staining-based flow cytometric analysis (reference value: 92.9%); format: functional
MDA-MB-468 [20] = assay: Induction of apoptosis in human MDA-MB-468 cells assessed as early apoptotic cells at 2 times IC50 after 48 hrs by annexin V-FITC/propidium iodide staining-based flow cytometric analysis (reference value: 3.24%); format: functional
MDA-MB-468 [21] = assay: Induction of apoptosis in human MDA-MB-468 cells assessed as late apoptotic cells at 2 times IC50 after 48 hrs by annexin V-FITC/propidium iodide staining-based flow cytometric analysis (reference value: 3.65%); format: functional
MDA-MB-468 [22] = assay: Induction of apoptosis in human MDA-MB-468 cells assessed as necrotic cells at 2 times IC50 after 48 hrs by annexin V-FITC/propidium iodide staining-based flow cytometric analysis (reference value: 0.25%); format: functional
MDA-MB-468 [23] = assay: Induction of apoptosis in human MDA-MB-468 cells assessed as viable cells at 2 times IC50 after 48 hrs by annexin V-FITC/propidium iodide staining-based flow cytometric analysis (reference value: 92.9%); format: functional

With `CC[C@H]1C[C@H]2C[C@H]3c4[nH]c5ccc(OC)cc5c4C(=O)CN(C2)[C@@H]13` the IC50 (KB [1]) was > 25 µg/mL, the IC50 (KB [2]) was > 25 µg/mL and the IC50 (KB [3]) was > 25 µg/mL.
With `CC[C@]1(O)C[C@@H]2CC(=O)n3c4c(c5ccccc53)CCN(C1)[C@@H]42` the IC50 (KB [1]) was > 25 µg/mL, the IC50 (KB [2]) was > 25 µg/mL and the IC50 (KB [3]) was > 25 µg/mL.
With `CC[C@H]1C[C@H]2C[C@@H]3[C@H]1N(C2)C[C@@H](O)[C@@]31Nc2ccc(OC)cc2C1=O` the IC50 (KB [1]) was > 25 µg/mL, the IC50 (KB [2]) was > 25 µg/mL and the IC50 (KB [3]) was 53.2 µM.
Work on `C/C=C1/CN(C)[C@H]2Cc3c([nH]c4ccccc34)[C@@H](c3cc4[nH]c5c(c4cc3OC)CCN3C[C@H]4C[C@H](CC)[C@H]3[C@H]5C4)C[C@H]1[C@]2(CO)C(=O)OC` yielded an IC50 (KB [1]) of 1.39 µM, an IC50 (KB [2]) of 1.21 µM and an IC50 (KB [3]) of 0.98 µM. It also gave an IC50 (A549) of 3.06 µM, an IC50 (MCF7) of 4.19 µM and an IC50 (MDA-MB-468 [4]) of 2.77 µM. The IC50 (HCT-116 [5]) was 2.91 µM, the IC50 (HT-29) was 2.57 µM and the Activity (HCT-116 [6]) was 80%. For the same molecule, the Activity (MDA-MB-468 [7]) was 35%, the Activity (HCT-116 [8]) was 6.98% and the Activity (HCT-116 [9]) was 11.4%. For the same molecule, the Activity (HCT-116 [10]) was 3%, the Activity (HCT-116 [11]) was 79.6% and the Activity (HCT-116 [12]) was 8.25%. The Activity (HCT-116 [13]) was 72.4%, the Activity (HCT-116 [14]) was 14.5% and the Activity (HCT-116 [15]) was 4.85%. It also gave an Activity (MDA-MB-468 [16]) of 3.95%, an Activity (MDA-MB-468 [17]) of 5.76% and an Activity (MDA-MB-468 [18]) of 0.18%. The Activity (MDA-MB-468 [19]) was 90.1%, the Activity (MDA-MB-468 [20]) was 21.4% and the Activity (MDA-MB-468 [21]) was 13.8%. It also gave an Activity (MDA-MB-468 [22]) of 1.68% and an Activity (MDA-MB-468 [23]) of 63.1%.
`CC[C@H]1C[C@H]2C[C@H]3c4[nH]c5cc(C6CCC(=O)N6)c(OC)cc5c4CCN(C2)[C@@H]13` (stereo partly specified) was tested, and the IC50 (KB [1]) was > 25 µg/mL, the IC50 (KB [2]) was > 25 µg/mL and the IC50 (KB [3]) was > 25 µg/mL.
In the case of `C/C=C1/CN2[C@H]3C[C@H]1C1(C(=O)OC)C[C@]4(C[C@@H]21)c1ccccc1N(C)[C@H]34` (stereo partly specified), the IC50 (KB [1]) is reported as > 25 µg/mL, the IC50 (KB [2]) is reported as > 25 µg/mL and the IC50 (KB [3]) is reported as 2.62 µM.
`C/C=C1/CN(C)[C@H]2Cc3c([nH]c4ccccc34)[C@@H](c3cc4[nH]c5c(c4cc3OC)CCN3C[C@H]4C[C@H](CC)[C@H]3[C@H]5C4)C[C@H]1[C@@H]2C(=O)OC` gave an IC50 (KB [1]) of 1.53 µM, an IC50 (KB [2]) of 0.98 µM and an IC50 (KB [3]) of 0.8 µM.
With `C/C=C1/CN[C@H]2Cc3c([nH]c4ccccc34)[C@@H](c3cc4[nH]c5c(c4cc3OC)CCN3C[C@H]4C[C@H](CC)[C@H]3[C@H]5C4)C[C@H]1[C@@H]2C(=O)OC` the IC50 (KB [1]) was 0.95 µM, the IC50 (KB [2]) was 1.11 µM and the IC50 (KB [3]) was 1.2 µM. It also gave an IC50 (A549) of 2.83 µM, an IC50 (MCF7) of 3.23 µM and an IC50 (MDA-MB-468 [4]) of 0.7 µM. For the same molecule, the IC50 (HCT-116 [5]) was 2.03 µM, the IC50 (HT-29) was 1.58 µM and the Activity (HCT-116 [6]) was 80%. It also gave an Activity (MDA-MB-468 [7]) of 35%, an Activity (HCT-116 [8]) of 7.76% and an Activity (HCT-116 [9]) of 22%. The Activity (HCT-116 [10]) was 48.4%, the Activity (HCT-116 [11]) was 21.9% and the Activity (HCT-116 [12]) was 3.5%. The Activity (HCT-116 [13]) was 43.7%, the Activity (HCT-116 [14]) was 46.4% and the Activity (HCT-116 [15]) was 6.4%. For the same molecule, the Activity (MDA-MB-468 [16]) was 3.7%, the Activity (MDA-MB-468 [17]) was 3.15% and the Activity (MDA-MB-468 [18]) was 0.17%. The Activity (MDA-MB-468 [19]) was 93%, the Activity (MDA-MB-468 [20]) was 42.5% and the Activity (MDA-MB-468 [21]) was 32%. The Activity (MDA-MB-468 [22]) was 2.68% and the Activity (MDA-MB-468 [23]) was 22.8%.
For `C/C=C1/C[N+]2(CCl)CC[C@]34C(=C(C=O)[C@H]1C[C@@H]32)Nc1ccccc14.[Cl-]` (stereo partly specified), the IC50 (KB [1]) was > 25 µg/mL, the IC50 (KB [2]) was > 25 µg/mL and the IC50 (KB [3]) was > 25 µg/mL.
`C/C=C1/CN(C)[C@H]2Cc3c([nH]c4ccccc34)[C@@H](c3cc4c(cc3OC)C(=O)[C@@]3(CCN5C[C@H]6C[C@H](CC)[C@H]5[C@H]3C6)N4)C[C@H]1[C@@H]2C(=O)OC` showed an IC50 (KB [1]) of 1.06 µM, an IC50 (KB [2]) of 1.06 µM and an IC50 (KB [3]) of 1.21 µM.
